Source: ChEMBL document CHEMBL3763086, “Salicylanilide N-monosubstituted carbamates: Synthesis and in vitro antimicrobial activity” (2016)
≈ marks a conversion by molar mass, not a printed value.

Key:
Format in all cases: functional
[1] = system: Staphylococcus aureus; assay: Antibacterial activity against methicillin-resistant Staphylococcus aureus H 5996/08 after 24 hrs by microbroth dilution method; conditions: H 5996/08, 24 h
Procedure, shortened: (§1)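 Microdilution broth method modified after M07-A07 in Mueller-Hinton broth adjusted to pH 7.4 (±0.2). Inoculum prepared in sterile water to 0.5 McFarland (1.5 × 10^8 CFU/mL). MIC taken as growth reduction versus control (IC95 per table header), read visually and spectrophotometrically at 540 nm after 24 and 48 h incubation in the dark.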

[2] = system: Candida tropicalis; assay: Antifungal activity against Candida tropicalis 156 after 24 hrs by microbroth dilution method; conditions: Candida tropicalis, 156, 24 h
[3] = system: Candida albicans; assay: Antifungal activity against Candida albicans ATCC 44859 after 48 hrs by microbroth dilution method; conditions: ATCC 44859, 48 h
[4] = system: Trichosporon asahii; assay: Antifungal activity against Trichosporon asahii 1188 after 24 hrs by microbroth dilution method; conditions: Trichosporon asahii, 1188, 24 h
[5] = system: Staphylococcus epidermidis; assay: Antibacterial activity against Staphylococcus epidermidis H 6966/08 after 48 hrs by microbroth dilution method; conditions: H 6966/08, 48 h
Procedure, shortened: (§2)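 Microbroth dilution modified per M07-A07 in Mueller-Hinton broth, pH 7.4 (±0.2). Inoculum in sterile water adjusted to 0.5 McFarland. MIC taken as growth reduction of at least 90% (IC90) versus control, read visually and at 540 nm after 24 and 48 h incubation in the dark.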

[6] = system: Lichtheimia corymbifera; assay: Antifungal activity against Absidia corymbifera 272 after 48 hrs by microbroth dilution method; conditions: Lichtheimia corymbifera, 272, 48 h
[7] = system: Escherichia coli; assay: Antibacterial activity against Escherichia coli CCM 4517 after 48 hrs by microbroth dilution method; conditions: CCM 4517, 48 h; procedure, shortened: as §2
[8] = system: Lichtheimia corymbifera; assay: Antifungal activity against Absidia corymbifera 272 after 24 hrs by microbroth dilution method; conditions: Lichtheimia corymbifera, 272, 24 h
[9] = system: Staphylococcus aureus; assay: Antibacterial activity against methicillin-resistant Staphylococcus aureus H 5996/08 after 48 hrs by microbroth dilution method; conditions: H 5996/08, 48 h; procedure, shortened: as §1
[10] = system: Pichia kudriavzevii; assay: Antifungal activity against Candida krusei E28 after 48 hrs by microbroth dilution method; conditions: E28, 48 h
[11] = system: Candida albicans; assay: Antifungal activity against Candida albicans ATCC 44859 after 24 hrs by microbroth dilution method; conditions: ATCC 44859, 24 h
[12] = system: Candida tropicalis; assay: Antifungal activity against Candida tropicalis 156 after 48 hrs by microbroth dilution method; conditions: Candida tropicalis, 156, 48 h
[13] = system: Trichosporon asahii; assay: Antifungal activity against Trichosporon asahii 1188 after 48 hrs by microbroth dilution method; conditions: Trichosporon asahii, 1188, 48 h
[14] = system: Staphylococcus epidermidis; assay: Antibacterial activity against Staphylococcus epidermidis H 6966/08 after 24 hrs by microbroth dilution method; conditions: H 6966/08, 24 h; procedure, shortened: as §2
[15] = system: Enterococcus sp.; assay: Antibacterial activity against Enterococcus sp. J 14365/08 after 24 hrs by microbroth dilution method; conditions: J 14365/08, 24 h; procedure, shortened: as §2
[16] = system: Pichia kudriavzevii; assay: Antifungal activity against Candida krusei E28 after 24 hrs by microbroth dilution method; conditions: E28, 24 h
[17] = system: Klebsiella pneumoniae; assay: Antibacterial activity against ESBL-positive Klebsiella pneumoniae J 14368/08 after 48 hrs by microbroth dilution method; conditions: J 14368/08, 48 h; procedure, shortened: as §2
[18] = system: Trichophyton mentagrophytes; assay: Antifungal activity against Trichophyton mentagrophytes 445 after 120 hrs by microbroth dilution method; conditions: Trichophyton mentagrophytes, 445, 120 h
[19] = system: Enterococcus sp.; assay: Antibacterial activity against Enterococcus sp. J 14365/08 after 48 hrs by microbroth dilution method; conditions: J 14365/08, 48 h; procedure, shortened: as §2
[20] = system: Klebsiella pneumoniae; assay: Antibacterial activity against Klebsiella pneumoniae D 11750/08 after 48 hrs by microbroth dilution method; conditions: D 11750/08, 48 h; procedure, shortened: as §2
[21] = system: Nakaseomyces glabratus; assay: Antifungal activity against Candida glabrata 20/I after 24 hrs by microbroth dilution method
[22] = system: Trichophyton mentagrophytes; assay: Antifungal activity against Trichophyton mentagrophytes 445 after 72 hrs by microbroth dilution method; conditions: Trichophyton mentagrophytes, 445, 72 h
[23] = system: Staphylococcus aureus; assay: Antibacterial activity against Staphylococcus aureus CCM 4516/08 after 48 hrs by microbroth dilution method; conditions: CCM 4516/08, 48 h; procedure, shortened: as §1
[24] = system: Klebsiella pneumoniae; assay: Antibacterial activity against Klebsiella pneumoniae D 11750/08 after 24 hrs by microbroth dilution method; conditions: D 11750/08, 24 h; procedure, shortened: as §2
[25] = system: Klebsiella pneumoniae; assay: Antibacterial activity against ESBL-positive Klebsiella pneumoniae J 14368/08 after 24 hrs by microbroth dilution method; conditions: J 14368/08, 24 h; procedure, shortened: as §2
[26] = system: Nakaseomyces glabratus; assay: Antifungal activity against Candida glabrata 20/I after 48 hrs by microbroth dilution method
[27] = system: Staphylococcus aureus; assay: Antibacterial activity against Staphylococcus aureus CCM 4516/08 after 24 hrs by microbroth dilution method; conditions: CCM 4516/08, 24 h; procedure, shortened: as §2
[28] = system: Escherichia coli; assay: Antibacterial activity against Escherichia coli CCM 4517 after 24 hrs by microbroth dilution method; conditions: CCM 4517, 24 h; procedure, shortened: as §2

SMILES	MIC [1] [µM]	MIC [2] [µM]	MIC [3] [µM]	MIC [4] [µM]	MIC [5] [µM]	MIC [6] [µM]	MIC [7] [µM]	MIC [8] [µM]	MIC [9] [µM]	MIC [10] [µM]	MIC [11] [µM]	MIC [12] [µM]	MIC [13] [µM]	MIC [14] [µM]	MIC [15] [µM]	MIC [16] [µM]	MIC [17] [µM]	MIC [18] [µM]	MIC [19] [µM]	MIC [20] [µM]	further results
O=C(NC1CCCCC1)Oc1ccc(Cl)cc1C(=O)Nc1ccc(F)cc1	31.2 (≈ 12.2 µg/mL)	> 125	> 125	62.5 (≈ 24.4 µg/mL)	7.81 (≈ 3.05 µg/mL)	> 125	> 125	125 (≈ 48.9 µg/mL)	31.2 (≈ 12.2 µg/mL)	> 125	> 125	> 125	> 125	7.81 (≈ 3.05 µg/mL)	> 125	> 125	62.5 (≈ 24.4 µg/mL)	1.95 (≈ 0.762 µg/mL)	> 125	> 125	MIC [21]: 125 µM (≈ 48.9 µg/mL); MIC [22]: 1.95 µM (≈ 0.762 µg/mL); MIC [23]: 15.6 µM (≈ 6.1 µg/mL); MIC [24]: > 125 µM; MIC [25]: 62.5 µM (≈ 24.4 µg/mL); MIC [26]: > 125 µM; MIC [27]: 15.6 µM (≈ 6.1 µg/mL); MIC [28]: > 125 µM
O=C(Nc1ccccc1)Oc1ccc(Cl)cc1C(=O)Nc1ccc(F)cc1	7.81 (≈ 3.01 µg/mL)	> 250	> 250	> 250	7.81 (≈ 3.01 µg/mL)	> 250	> 500	> 250	7.81 (≈ 3.01 µg/mL)	> 250	> 250	> 250	> 250	7.81 (≈ 3.01 µg/mL)	250 (≈ 96.2 µg/mL)	> 250	250 (≈ 96.2 µg/mL)	15.6 (≈ 6.01 µg/mL)	250 (≈ 96.2 µg/mL)	250 (≈ 96.2 µg/mL)	MIC [21]: > 250 µM; MIC [22]: 3.9 µM (≈ 1.5 µg/mL); MIC [23]: 7.81 µM (≈ 3.01 µg/mL); MIC [24]: 250 µM (≈ 96.2 µg/mL); MIC [25]: 250 µM (≈ 96.2 µg/mL); MIC [26]: > 250 µM; MIC [27]: 7.81 µM (≈ 3.01 µg/mL); MIC [28]: > 500 µM
O=C(Nc1ccccc1)Oc1ccccc1C(=O)Nc1ccccc1	500 (≈ 166 µg/mL)	> 500	> 500	> 500	500 (≈ 166 µg/mL)	> 500	> 500	> 500	500 (≈ 166 µg/mL)	> 500	> 500	> 500	> 500	500 (≈ 166 µg/mL)	> 500	> 500	> 500	125 (≈ 41.5 µg/mL)	> 500	> 500	MIC [21]: > 500 µM; MIC [22]: 125 µM (≈ 41.5 µg/mL); MIC [23]: 500 µM (≈ 166 µg/mL); MIC [24]: > 500 µM; MIC [25]: > 500 µM; MIC [26]: > 500 µM; MIC [27]: 500 µM (≈ 166 µg/mL); MIC [28]: > 500 µM
